Tested on: larval zebrafish
Experiment: Battery of 10 behavioral assays in larval zebrafish
Type: in vivo, zebrafish (Danio rerio)
Conditions: for Haloperidol-like phenotype (zebrafish motor activity heat maps): Fig. 3b, three wells per drug
Summary of the method: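 7 d.p.f. Ekkwill larvae, 8–10 per well in E3, held 1 h at 25 °C, then given compound (<1% DMSO; DMSO-treated control wells) for 1 h at room temperature. Ten-assay battery of red/blue/violet light and 60/70 dB sound, IR-lit video; MI by frame differencing over 10,500 time points. Seven 2-fold concentrations, 12 wells each, triplicate days; magnitude = 5th-percentile-subtracted MI averaged over time.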

Compound: CSc1ccc2c(c1)N(CCC1CCCCN1C)c1ccccc1S2 (stereo not drawn) [thioridazine]
- Haloperidol-like phenotype (zebrafish motor activity heat maps): cause haloperidol-like phenotypes

Compound: CN1c2ccccc2C(NCCCCCCC(=O)O)c2ccc(Cl)cc2S1(=O)=O (stereo not drawn) [Tianeptine]
- Effect on behavioral profile (phenotypic distance from control animals) (reference set, seven concentrations): failed to show an effect

Compound: CN1CCN(CCCN2c3ccccc3Sc3ccc(Cl)cc32)CC1 [prochlorperazine]
- Haloperidol-like phenotype (zebrafish motor activity heat maps): cause haloperidol-like phenotypes

Compound: O=C(CCCN1CC=C(n2c(=O)[nH]c3ccccc32)CC1)c1ccc(F)cc1 [DROPERIDOL]
- Haloperidol-like phenotype (zebrafish motor activity heat maps): cause haloperidol-like phenotypes

Compound: O=C(CCCN1CCC(O)(c2ccc(Br)cc2)CC1)c1ccc(F)cc1 [BROMPERIDOL]
- Haloperidol-like phenotype (zebrafish motor activity heat maps): cause haloperidol-like phenotypes

Compound: O=C(CCCN1CCC(O)(c2ccc(Cl)cc2)CC1)c1ccc(F)cc1 [Haloperidol]
- MI magnitude (5 μM, 48 wells vs DMSO): increased MI magnitude at many points in the time series
- Shape and average magnitude of the behavioral profile (lower concentrations (2.5–10 μM)): changed the shape of the behavioral profile without reducing its average magnitude
- Motor activity (very high concentrations (20–80 μM)): reduced motor activity

Compound: c1ccc2c(c1)Nc1ccccc1S2 [phenothiazine]
- Haloperidol-like phenotype (zebrafish motor activity heat maps): cause haloperidol-like phenotypes

Reference: article PMC4912417 (Nature chemical biology, 2016)
